KCNQ1 block = blocks the human KCNQ1 potassium channel; P51787; CHO-K1 KCNQ1, FluxOR thallium flux fluorescence; hits give high values; B-score at 10 µM; actives 1.3% (n = 310,000);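 active = compounds whose thallium flux B-score, printed positive for inhibition, exceeds three library SD while starting fluorescence stays within three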;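 note: channel opened by potassium depolarization with thallium stimulus after 20 min compound exposure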
KCNQ1 pot = potentiates or activates the human KCNQ1 potassium channel. CHO-K1 KCNQ1, thallium flux FluxOR fluorescence; hits give high values. B-score at 10 µM. actives 0.35% (n = 310,000);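 active = fluorescence ratio B-score, a plate-corrected score, at least three library SD, with initial intensity B-score within 5 SD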
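Test system: CHO-K1 cells stably expressing KCNQ1 / Medium: assay buffer / Also added: depolarizing K+/Tl+ stimulus, K2SO4 and Tl2SO4 each 12.5 mM in 5x stock / Incubation: 90 min dye loading and 20 min compound exposure, both at room temperature / Signal: thallium influx via FluxOR fluorescence, kinetic imaging / Evaluation: B score of baseline-normalized fluorescence ratio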
KCNK3 block = human KCNK3 channel inhibition, primary screen; O14649; CHO-KCNK3 thallium flux, FluxOR fluorescence; hits give low values; B-score at 10 µM; actives 0.84% (n = 340,000); AID 602410;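 active = B-score under library mean minus 4 SD, starting fluorescence ratio at most library mean plus 5 SD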;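 note: more negative B-score means stronger inhibition of thallium flux through KCNK3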
hERG rescue = hERG (human) protection from proarrhythmic block | activation (rescue from dofetilide block), less the hit threshold, % at 10 µM | actives 0.51% (n = 310,000) | CHO-hERG, FluxOR thallium flux, dofetilide IC70 present;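 active = activation above the mean of controls blocked by dofetilide plus 5 SD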;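 note: thallium influx through hERG after potassium depolarization seen as dye fluorescence rise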
KCNK9 block = human KCNK9 channel inhibition; Q9NPC2; HEK293 KCNK9, FluxOR thallium flux fluorescence; hits give low values; B-score at 10 µM; actives 1.2% (n = 310,000); AID 488922;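 active = ratio B-score over 3 SD below the library mean, with starting fluorescence within 5 SD of its mean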;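 note: negative B-score means less thallium flux so channel inhibition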
KCNK9 inh conf = confirmation of human KCNK9 potassium channel inhibitors; shares compounds with KCNK9 block; HEK293 KCNK9 cells, FluxOR thallium flux fluorescence; inhibition, % at 10 µM; actives 43% (n = 4,900);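 active = thallium signal inhibited by more than 5 SD of the compound-free buffer control wells, on both duplicate plates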;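 note: 0% = assay buffer control wells without compound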
Kir21 sel = mouse Kir2.1 off-target activity of KCNK9 modulators; shares compounds with KCNK9 block; Kir2.1 cells, FluxOR thallium flux fluorescence; inhibition, % at 10 µM; actives 4% (n = 4,900);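 active = thallium signal drop more than 5 SD beyond the mean of the no-compound control wells, seen in both duplicate plates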;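 note: signal is fluorescence rise after thallium addition divided by baseline fluorescence; plate controls were assay buffer only for no effect and full block by chlorpromazine control for full effect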
KCNK9 uninduced = non-induced cell nonspecific activity of KCNK9 modulators; shares compounds with KCNK9 block; non-induced KCNK9-HEK293, FluxOR thallium flux; inhibition, % at 10 µM; actives 40% (n = 4,900); AID 492997;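 active = thallium signal drop beyond 5 SD of the untreated control mean, on both duplicate plates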;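 note: plate controls were buffer only IC0 wells for no effect and SID17386958 at its maximal inhibitory level for full effect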
The depositor's hits bear a star; i = inactive; x = not tested or not shown. In the library only some 3.1% were active in any assay of this set; here they are far more common.

SMILES	KCNQ1 block	KCNQ1 pot	KCNK3 block	hERG rescue	KCNK9 block	KCNK9 inh conf	Kir21 sel	KCNK9 uninduced
CN=C(C[N+](=O)[O-])NCCSCc1ccc(CN(C)C)o1	x	x	i	x	x	x	x	x
Cc1ccc(C(=O)NCCn2ccc3ccccc32)cc1[N+](=O)[O-]	i	i	i	-20.7	i	i	i	i
COc1ccc(/C=C/C(=O)N(C)C2CCS(=O)(=O)C2)cc1 (stereo not given)	i	i	i	-6.3	i	x	x	x
COCC(C)n1c(SCC(=O)N2CC(=O)Nc3ccccc32)nc2ccccc2c1=O (stereo not given)	x	x	i	x	x	x	x	x
N/C(=N\OC(=O)c1cccc2ccccc12)c1ccc(Br)cc1	i	i	i	-4.2	-8.28*	35.0%*	i	28.5%*
CCCCN(CC)c1nc(N)c(C#N)c(CC#N)c1C#N	i	i	i	-7.1	-11.3*	33.0%*	i	31.5%*
O=C1C(=O)N(CCCO)C(c2ccc(Br)cc2)/C1=C(\O)c1ccc(Br)cc1 (stereo not given)	i	i	i	-10.7	i	x	x	x
O=C(CSc1ccc(Br)cc1)NC1CCS(=O)(=O)C1 (stereo not given)	i	i	i	-8.1	i	x	x	x
O=C(Nc1ccc([N+](=O)[O-])cc1)c1nc[nH]c1C(=O)NC1CCCCC1	i	i	i	2.1	i	x	x	x
CCCCCCCCC(=O)N/N=C(\C)c1ccc(O)cc1O	i	i	i	-16.2	-10.1*	57.0%*	i	42.0%*
O=C(c1ccccn1)N(c1ccccc1)C1(C(=O)NC2CCCCC2)CCCCC1	i	i	i	-7.9	i	x	x	x
CCOc1ccc(CCNC(=O)CCOc2cc(C)ccc2C)cc1OCC	i	i	i	-4.1	i	i	i	33.5%*
CCN1C[C@@H]2[C@@H]3C(=O)N(C)C(=O)[C@@H]3[C@](Cc3ccccc3)(C1=O)N2C(=O)c1ccccc1	x	x	i	x	x	x	x	x
Cc1onc(-c2ccccc2Cl)c1C(=O)Nc1ncn[nH]1	i	i	i	-6.3	i	x	x	x
O=CNc1ccc2c3c(cccc13)-c1ccccc1-2	x	x	i	x	x	x	x	x
Cc1ccc(NC(=O)O/N=C2\CCCCC2c2ccc([N+](=O)[O-])cc2[N+](=O)[O-])cc1 (stereo not given)	i	i	i	-5.9	-10.2*	65.0%*	i	32.0%*
COc1cc(-c2c(-c3ccc4c(c3)OCO4)noc2-c2ccsc2)ccc1F	i	i	i	-21.0	-11.5*	56.0%*	i	36.0%*
COc1ccc(N(CC(=O)NC2CCCC2)S(=O)(=O)c2ccc(NC(C)=O)cc2)cc1	i	i	i	-5.8	i	x	x	x
O=C(Cn1c(=O)c2c(ncn2C2CCCC2)n(Cc2ccccc2)c1=O)N1CCc2ccccc21	i	i	i	-10.1	i	i	i	i
CCCCCCCCCCCCN1[C@@H](CC(=O)O)c2cc(C(F)(F)F)ccc2S1(=O)=O	i	i	i	-5.1	i	i	i	i
Cn1cccc1/C=N/N1CCN(Cc2cccc3ccccc23)CC1	i	i	i	-7.0	i	i	i	i
COc1ccc(-c2csc(NC(=O)c3ccco3)n2)cc1	i	i	i	-4.4	-8.69*	i	i	i
COC(=O)c1ccc(Oc2ccc3nnc(C)n3n2)cc1	i	i	i	-5.8	i	x	x	x
NS(=O)(=O)c1ccc(NC(=O)COC(=O)CN2C(=O)C3CC=CCC3C2=O)cc1 (stereo not given)	x	x	i	x	x	x	x	x
O=C(Nc1ccc(CN2CCOCC2)cc1)c1ccc(-c2cccc(Cl)c2)o1	i	i	i	-29.9	i	x	x	x
SMILES	KCNQ1 block	KCNQ1 pot	KCNK3 block	hERG rescue	KCNK9 block	KCNK9 inh conf	Kir21 sel	KCNK9 uninduced
Cc1ccc(C)c(SCC(=O)OCC(=O)c2ccco2)c1	i	i	i	-5.8	i	x	x	x
CC(C)OC(=O)c1cccc(C(=O)Nc2cccc(NC(=O)c3cccc(C(=O)OC(C)C)n3)n2)n1	i	i	i	-13.1	-13.2*	64.5%*	i	i
CC1(C)C2CCC1(CS(=O)(=O)N1CCN(c3ccc(F)cc3)CC1)C(=O)C2 (stereo not given)	i	i	i	-8.4	i	x	x	x
O=C(O)CN1C(=O)/C(=C\c2cn(-c3ccccc3)nc2-c2ccccc2)SC1=S	i	i	i	-12.6	i	i	i	i
Cc1cc(C)cc(CC2CC(=O)N(c3ccc4c(c3)OCCO4)C2=O)c1 (stereo not given)	i	i	i	-3.2	i	i	i	i
COc1ccc(CCNC(=S)NNC(=O)c2c(Br)c(C)nn2C)cc1OC	i	i	i	-4.3	i	x	x	x
COc1cc(C)ccc1OCCOc1c(Cl)cc(Cl)cc1Cl	i	i	i	-11.6	i	x	x	x
O=C(/C=C/c1cccc([N+](=O)[O-])c1)NCCN1CCOCC1	i	i	i	-9.2	i	x	x	x
COc1cccc(C(=O)C2CCCN(Cc3cccc(-n4nc(C)cc4C)c3)C2)c1 (stereo not given)	i	i	i	-14.9	i	i	i	i
O=C(Nc1nccs1)C1CCN(S(=O)(=O)c2c(Cl)cccc2Cl)CC1	i	i	i	-8.2	-15.8*	i	i	i
COc1cc(/C=N/Nc2nc(Nc3ccc(C)cc3)nc(-n3nc(C)cc3C)n2)cc(OC)c1OC	i	i	i	-13.0	i	x	x	x
Cc1cc(C)c(OCC(=O)OC(C)C(=O)N2CCc3ccccc32)c(C)c1 (stereo not given)	i	i	i	-12.8	i	x	x	x
COc1ccc(C(=O)Nc2ccccc2C(=O)N/N=C/c2cccc3ccccc23)cc1	i	i	i	-13.8	-8.45*	61.0%*	i	37.0%*
CCOc1ccccc1C1NC(=O)c2ccccc2N1 (stereo not given)	x	x	i	x	x	x	x	x
CCc1ccc2cccc3c2c1N=CN3C	i	i	i	-13.7	i	x	x	x
COc1ccc(CC(=O)NNC(=O)c2ccc(NC(C)=O)cc2)cc1	i	i	i	-9.0	i	x	x	x
CCC(C)C(=O)Nc1nc(C)c(-c2csc(Nc3ccccc3OC)n2)s1 (stereo not given)	i	i	i	-13.5	-9.23*	58.5%*	i	27.5%*
O=S(=O)(c1ccc(OC(F)(F)F)cc1)N1CCCC(c2ccccc2)C1 (stereo not given)	i	i	i	-3.5	-11.1*	i	i	i
CC(=O)c1ccc2c(c1)N(C)c1ccccc1S2	i	i	i	-6.5	i	i	i	i

Screens deposited in PubChem BioAssay by Johns Hopkins Ion Channel Center.
